From ChEMBL document CHEMBL4819122, “Novel 4-(piperazin-1-yl)quinolin-2(1H)-one bearing thiazoles with antiproliferative activity through VEGFR-2-TK inhibition” (Bioorg Med Chem, 2021) come the findings set out here.

Active and inactive are the calls of the source. The calls are words filed in the database; no cut-off is given here.

For one assay, the system named is A549. Put plainly: Cytotoxicity against human A549 assessed as growth inhibition at 10 uM by NCI protocol relative to control. The format is functional. As to conditions: read-out: GI. The essentials:
(§1)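 Run by NCI as a single-dose screen at 10 μM across the sixty-cell-line panel, which covers nine human tumour tissue types. The read-out is percent growth inhibition of treated cells relative to untreated cells.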

The subject of a further assay is EKVX. Put plainly: Cytotoxicity against human EKVX assessed as growth inhibition at 10 uM by NCI protocol relative to control. It counts as functional. The settings on record: read-out: GI. The essentials: as §1
For another assay, the system named is NCI-H522. The assay is described as follows: Cytotoxicity against human NCI-H522 assessed as growth inhibition at 10 uM by NCI protocol relative to control. It counts as functional. As to conditions: read-out: GI. The gist of the method: as §1
In another assay the test system is COLO 205. Put plainly: Cytotoxicity against human COLO 205 assessed as growth inhibition at 10 uM by NCI protocol relative to control. The format is functional. The settings on record: read-out: GI. The gist of the method:
as §1

The test system of a further assay is HCT-116. The assay is described as follows: Cytotoxicity against human HCT-116 assessed as growth inhibition at 10 uM by NCI protocol relative to control. The format is functional. As to conditions: read-out: GI. The gist of the method: as §1
The subject of another assay is KM12. The assay is described as follows: Cytotoxicity against human KM12 assessed as growth inhibition at 10 uM by NCI protocol relative to control. It counts as functional. As to conditions: read-out: GI. The essentials:
as §1

The test system of the next assay is SF-539. The assay is described as follows: Cytotoxicity against human […] assessed as growth inhibition at 10 uM by NCI protocol relative to control. The format is functional. As to conditions: read-out: GI. The gist of the method: as §1
The test system of another assay is SNB-75. The assay is described as follows: Cytotoxicity against human SNB-75 assessed as growth inhibition at 10 uM by NCI protocol relative to control. The format is functional. As to conditions: read-out: GI. The essentials:
(§2)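 Run by the NCI under its standard protocol: one dose of 10 μM against a sixty-line panel from nine human tumour tissues. Result given as percent growth inhibition of treated cells relative to untreated cells.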

Another assay deals with MDA-MB-435. Put plainly: Cytotoxicity against human MDA-MB-435 assessed as growth inhibition at 10 uM by NCI protocol relative to control. The format is functional, cell-based. The gist of the method: as §1
Another assay relates to SK-OV-3. The assay is described as follows: Cytotoxicity against human SK-OV-3 assessed as growth inhibition at 10 uM by NCI protocol relative to control. It counts as functional. As to conditions: read-out: GI. The gist of the method: as §1
A further assay deals with CAKI-1. The assay is described as follows: Cytotoxicity against human Caki1 assessed as growth inhibition at 10 uM by NCI protocol relative to control. The settings on record: read-out: GI. The format is functional. The gist of the method: as §1
The test system of a further assay is SN12C. The assay is described as follows: Cytotoxicity against human SN12C assessed as growth inhibition at 10 uM by NCI protocol relative to control. The format is functional. As to conditions: read-out: GI. The essentials: as §2
A further assay relates to TK-10. Put plainly: Cytotoxicity against human TK-10 assessed as growth inhibition at 10 uM by NCI protocol relative to control. As to conditions: read-out: GI. It counts as functional. The gist of the method:
as §2

The test system of another assay is UO-31. The assay is described as follows: Cytotoxicity against human UO31 assessed as growth inhibition at 10 uM by NCI protocol relative to control. The format is functional. As to conditions: read-out: GI. The essentials:
as §2

The next assay has as its system BT-549. Put plainly: Cytotoxicity against human BT-549 assessed as growth inhibition at 10 uM by NCI protocol relative to control. The format is functional. As to conditions: read-out: GI. The gist of the method:
as §1

In a further assay the test system is HOP-62. Put plainly: Cytotoxicity against human HOP-62 assessed as growth inhibition at 10 uM by NCI protocol relative to control. The format is functional. The settings on record: read-out: GI. The essentials: as §1
The next assay relates to MCF10. Put plainly: Cytotoxicity against human MCF10 cells assessed as reduction in cell viability after 3 hrs by MTT assay. As to conditions: MCF10, 3 h. For orientation: Tetrazolium assays rely on reduction of a dye to a coloured formazan, in cell work by metabolically active cells.
In assay [1] the test system is T47D. The assay is described as follows: Induction of cell cycle arrest in human T47D cells assessed as increase in accumulation at G0/G1 phase after 24 hrs by propidium iodide/Annexin V staining based FACScan flow cytometry(reference value: 52.59%). It counts as functional. On the technique in general: Flow cytometry measures light scatter and fluorescence of single cells or particles in a stream.

For assay [2], the system named is T47D. Put plainly: Induction of cell cycle arrest in human T47D cells assessed as increase in accumulation at S phase after 24 hrs by propidium iodide/Annexin V staining based FACScan flow cytometry(reference value: 34.62%). It counts as functional.
Assay [3] relates to T47D. The assay is described as follows: Induction of cell cycle arrest in human T47D cells assessed as increase in accumulation at G2/M phase after 24 hrs by propidium iodide/Annexin V staining based FACScan flow cytometry(reference value: 12.79%). It counts as functional.
Assay [4] has as its system T47D. The assay is described as follows: Induction of cell cycle arrest in human T47D cells assessed as increase in accumulation at pre G1 phase after 24 hrs by propidium iodide/Annexin V staining based FACScan flow cytometry(reference value: 2.61%). It counts as functional.
Assay [5] relates to T47D. Put plainly: Induction of apoptosis in human T47D cells assessed as total apoptotic cells after 24 hrs by Annexin V-FITC/propidium iodide staining based flow cytometric analysis (reference value: 2.61 %). It counts as functional.
In assay [6] the test system is T47D. Put plainly: Induction of apoptosis in human T47D cells assessed as early apoptotic cells after 24 hrs by Annexin V-FITC/propidium iodide staining based flow cytometric analysis (reference value: 0.66 %). It counts as functional.
Assay [7] deals with T47D. Put plainly: Induction of apoptosis in human T47D cells assessed as late apoptotic cells after 24 hrs by Annexin V-FITC/propidium iodide staining based flow cytometric analysis (reference value: 0.21 %). It counts as functional.
Assay [8] has as its system T47D. Put plainly: Induction of apoptosis in human T47D cells assessed as necrotic cells after 24 hrs by Annexin V-FITC/propidium iodide staining based flow cytometric analysis (reference value: 1.74%). The format is functional.

Regarding `Cc1ccc(-c2csc(NC(=O)CN3CCN(c4cc(=O)[nH]c5ccc(F)cc45)CC3)n2)cc1`, the inhibition of growth at 10 µM with A549 was 43.7%; with EKVX it was 42.1%; in the assay with NCI-H522 it was 22.3%; in the assay on COLO 205, 10.7%; in the assay with HCT-116 it was 45.2%; in the assay on KM12, 13.3%. In addition, the inhibition of growth at 10 µM in the assay with SF-539 was found to be 32.7%; in the assay with SNB-75, 32.6%; in the assay with SK-OV-3, 11%; in the assay on CAKI-1, 52.6%; in the assay on SN12C, 45.1%; in the assay on TK-10, 46.3%. The inhibition of growth at 10 µM was determined as 35.4% with UO-31 and 21.5% in the assay on BT-549. Besides, the “growth inhibition (GI)” value with MDA-MB-435 is “inactive”.
What is called IC50 is the concentration needed to halve the response being measured. On to `O=C(CN1CCN(c2cc(=O)n(-c3ccccc3)c3ccccc23)CC1)Nc1nc(-c2ccc(Cl)cc2)cs1`, for which the inhibition of growth at 10 µM is 47.4% in the assay on A549; 57.3% with EKVX; 34.2% with HOP-62; 43.7% with NCI-H522; 42.7% in the assay on COLO 205; 64.2% in the assay with HCT-116. Besides, the inhibition of growth at 10 µM in the assay with KM12 was 35.3%; in the assay with SF-539 it was 23.9%; in the assay with SNB-75, 32.5%; in the assay on SK-OV-3 it was 28.6%; in the assay with CAKI-1, 50.4%; in the assay on SN12C, 25.9%. The figures for the inhibition of growth at 10 µM in the assay on TK-10, in the assay with UO-31 and in the assay on BT-549 were 37.6%, 70.5% and 53.5%, respectively. In the assay on MDA-MB-435, the “growth inhibition (GI)” value was “inactive”. Further, the IC50 in the assay on MCF10 was determined as 64.6 µM. For the same compound, the Activity with T47D [1] was determined as 45.69%; with T47D [2], 49.36%; in the assay on T47D [3] it was 4.95%; in the assay with T47D [4], 25.12%; with T47D [5], 25.12%; in the assay on T47D [6], 4.06%. In addition, the Activity is 11.21% in the assay with T47D [7] and 9.85% with T47D [8].
As for `O=C(CN1CCN(c2cc(=O)n(-c3ccccc3)c3ccccc23)CC1)Nc1nc(-c2ccccc2)cs1`, the inhibition of growth at 10 µM in the assay with A549 came out at 43.8%; in the assay with EKVX, 54.5%; with HOP-62, 33.5%; in the assay on NCI-H522 it was 33.5%; in the assay with COLO 205 it was 39.9%; with HCT-116 it was 46.6%. In addition, the inhibition of growth at 10 µM in the assay with KM12 amounted to 37%; with SF-539, 22.9%; with SNB-75 it was 28.4%; with SK-OV-3, 29.2%; in the assay with CAKI-1, 38.6%; in the assay on SN12C, 17.9%. For the same compound, the inhibition of growth at 10 µM in the assay on UO-31 was found to be 58.4%; in the assay on BT-549 it was 33%. In the assay on MDA-MB-435, the “growth inhibition (GI)” value is “inactive”.
With `O=C(CN1CCN(c2cc(=O)[nH]c3ccc(F)cc23)CC1)Nc1nc(-c2ccc(Cl)cc2)cs1`, the inhibition of growth at 10 µM was determined as 44.4% with A549; 43.3% in the assay on EKVX; 25.9% with NCI-H522; 14.5% with COLO 205; 48% in the assay on HCT-116; 30.1% in the assay with KM12. In addition, the inhibition of growth at 10 µM with SF-539 turned out to be 30.5%; in the assay on SNB-75, 46.2%; in the assay with SK-OV-3 it was 11.9%; with CAKI-1 it was 55.5%; in the assay on SN12C it was 36.2%; in the assay on TK-10, 34.3%. Further, the inhibition of growth at 10 µM in the assay with UO-31 was found to be 38%; in the assay with BT-549, 27.5%. Moreover, the “growth inhibition (GI)” value with MDA-MB-435 is “inactive”.
